For six molecules, Activity, Ratio and Time results are on record in ChEMBL document CHEMBL3616437, “Thiazole compounds with activity against Cryptococcus gattii and Cryptococcus neoformans in vitro” (Eur J Med Chem, 2015).

Assay [1] relates to Cryptococcus neoformans. The assay is described as follows: Antifungal activity against Cryptococcus neoformans ATCC 28957 assessed as reduction in cell viability at 3.9 uM after 6 to 72 hrs by MTT assay. Format: functional. For orientation: Tetrazolium assays rely on reduction of a dye to a coloured formazan, in cell work by metabolically active cells.
Assay [2] has as its system Cryptococcus gattii species complex. Put plainly: Antifungal activity against Cryptococcus gattii L24/01 assessed as reduction in cell viability at 3.9 uM after 6 to 72 hrs by MTT assay. Format: functional, Cryptococcus bacillisporus.
For assay [3] the test system is unchanged. Put plainly: Antifungal activity against Cryptococcus gattii L28/02 assessed as reduction in cell viability at 3.9 uM after 6 to 72 hrs by MTT assay. Format: functional, Cryptococcus bacillisporus.
Assay [4] shares this test system. Put plainly: Antifungal activity against Cryptococcus gattii ICB181 assessed as reduction in cell viability at 3.9 uM after 6 to 72 hrs by MTT assay. Format: functional, Cryptococcus bacillisporus.
Assay [5] deals with Cryptococcus neoformans. Put plainly: Antifungal activity against Cryptococcus neoformans F10 assessed as reduction in cell viability at 3.9 uM after 6 to 72 hrs by MTT assay. Format: functional.
Assay [6] deals with Cryptococcus bacillisporus. Put plainly: Antifungal activity against Cryptococcus gattii ATCC 32608 assessed as reduction in cell viability at 3.9 uM after 6 to 72 hrs by MTT assay. Format: functional.
Assay [7] deals with Cryptococcus neoformans. Put plainly: Antifungal activity against Cryptococcus neoformans LMM820 assessed as reduction in cell viability at 3.9 uM after 6 to 72 hrs by MTT assay. Format: functional.
Assay [8] has as its system Cryptococcus neoformans. The assay is described as follows: Antifungal activity against Cryptococcus neoformans 96806 assessed as reduction in cell viability at 3.9 uM after 6 to 72 hrs by MTT assay. Format: functional.
A further assay has as its system Cryptococcus gattii. The assay is described as follows: Antifungal activity against Cryptococcus gattii ATCC 24065 assessed as reduction in cell viability at 3.9 uM after 6 to 72 hrs by MTT assay.
Assay [9] deals with Cryptococcus neoformans. The assay is described as follows: Antifungal activity against Cryptococcus neoformans VM-MCMMPI assessed as reduction in cell viability at 3.9 uM after 6 to 72 hrs by MTT assay. Format: functional.
In assay [10] the test system is Cryptococcus neoformans. The assay is described as follows: Antifungal activity against Cryptococcus neoformans CN31 assessed as reduction in cell viability at 3.9 uM after 6 to 72 hrs by MTT assay. Format: functional.
In assay [11] the test system is Cryptococcus neoformans. Put plainly: Antifungal activity against Cryptococcus neoformans WP assessed as reduction in cell viability at 3.9 uM after 6 to 72 hrs by MTT assay. Format: functional.
For assay [12], the system named is Cryptococcus gattii species complex. The assay is described as follows: Antifungal activity against Cryptococcus gattii 196L/03 assessed as reduction in cell viability at 3.9 uM after 6 to 72 hrs by MTT assay. Format: functional, Cryptococcus bacillisporus.
Assay [13] shares this test system. The assay is described as follows: Antifungal activity against Cryptococcus gattii 23/10993 assessed as reduction in cell viability at 3.9 uM after 6 to 72 hrs by MTT assay. Format: functional, Cryptococcus bacillisporus.
Assay [14] has the same test system. Put plainly: Antifungal activity against Cryptococcus gattii 135L/03 assessed as reduction in cell viability at 3.9 uM after 6 to 72 hrs by MTT assay. Format: functional, Cryptococcus bacillisporus.
Assay [15] shares this test system. The assay is described as follows: Antifungal activity against Cryptococcus gattii 547/OTTI-97-PI-10 assessed as reduction in cell viability at 3.9 uM after 6 to 72 hrs by MTT assay. Format: functional, Cryptococcus bacillisporus.
For assay [16], the system named is Cryptococcus neoformans. The assay is described as follows: Antifungal activity against Cryptococcus neoformans ATCC 24067 assessed as reduction in cell viability at 3.9 uM after 6 to 72 hrs by MTT assay. Format: functional.
Assay [17] relates to Cryptococcus neoformans. Put plainly: Antifungal activity against Cryptococcus neoformans ATCC 62066 assessed as reduction in cell viability at 3.9 uM after 6 to 72 hrs by MTT assay. Format: functional.
For assay [18], the system named is Cryptococcus neoformans. Put plainly: Antifungal activity against Cryptococcus neoformans LMM820 assessed as reduction in cell viability at 1.9 uM after 6 to 72 hrs by MTT assay. Format: functional.
Assay [19] concerns Cryptococcus gattii species complex. The assay is described as follows: Antifungal activity against Cryptococcus gattii 196L/03 assessed as reduction in cell viability at 1.9 uM after 6 to 72 hrs by MTT assay. Format: functional, Cryptococcus bacillisporus.
Assay [20] has as its system Cryptococcus neoformans. Put plainly: Antifungal activity against Cryptococcus gattii ATCC 24065 assessed as reduction in cell viability at 1.9 uM after 6 to 72 hrs by MTT assay. Format: functional, Cryptococcus bacillisporus.
The subject of assay [21] is Cryptococcus gattii species complex. Put plainly: Antifungal activity against Cryptococcus gattii L27/01 assessed as reduction in cell viability at 1.9 uM after 6 to 72 hrs by MTT assay. Format: functional, Cryptococcus bacillisporus.
Assay [22] shares this test system. The assay is described as follows: Antifungal activity against Cryptococcus gattii 1913ER assessed as reduction in cell viability at 1.9 uM after 6 to 72 hrs by MTT assay. Format: functional, Cryptococcus bacillisporus.
The test system is the same in assay [23]. Put plainly: Antifungal activity against Cryptococcus gattii L24/01 assessed as reduction in cell viability at 1.9 uM after 6 to 72 hrs by MTT assay. Format: functional, Cryptococcus bacillisporus.
The nature of assay [24]: Selectivity index, ratio of IC50 for C57BL/6 mouse peritoneal macrophages to MIC for Cryptococcus gattii ATCC 24065.
For assay [25], the system named is Cryptococcus gattii species complex. The assay is described as follows: Antifungal activity against Cryptococcus gattii LMM818 assessed as reduction in cell viability at 0.12 uM after 6 to 72 hrs by MTT assay. Format: functional, Cryptococcus bacillisporus.
The subject of assay [26] is Cryptococcus neoformans. Put plainly: Antifungal activity against Cryptococcus neoformans 27JF assessed as reduction in cell viability at 0.12 uM after 6 to 72 hrs by MTT assay. Format: functional.
Assay [27] has as its system Cryptococcus neoformans. The assay is described as follows: Antifungal activity against Cryptococcus neoformans 28JF assessed as reduction in cell viability at 0.12 uM after 6 to 72 hrs by MTT assay. Format: functional.
The subject of assay [28] is Cryptococcus gattii species complex. Put plainly: Antifungal activity against Cryptococcus gattii 135L/03 assessed as reduction in cell viability at 0.12 uM after 6 to 72 hrs by MTT assay. Format: functional, Cryptococcus bacillisporus.
Assay [29] has as its system Cryptococcus bacillisporus. Put plainly: Antifungal activity against Cryptococcus gattii ATCC 32608 assessed as reduction in cell viability after at 0.12 uM 6 to 72 hrs by MTT assay. Format: functional.
Assay [30] has as its system Cryptococcus neoformans. The assay is described as follows: Antifungal activity against Cryptococcus neoformans 27JF assessed as reduction in cell viability at 26 uM after 6 to 72 hrs by MTT assay. Format: functional. In short, it runs like this:
(§1)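 Time-kill setup: colonies from two 48 h, 35°C SDA passages were suspended in saline to 70% transmittance at 530 nm. They were then diluted to 1-5 x10^3 cells/mL in RPMI with L-glutamine buffered to pH 7.0 with 0.165 M MOPS. Plates were incubated at 35°C for 0-72 h, then MTT (5.0 mg/mL) was added for 3 h. After isopropanol, absorbance was read at 490 nm. Drug-free controls were included, results were confirmed by SDA colony counts, and assays were run in triplicate.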

The test system of assay [31] is Cryptococcus gattii species complex. Put plainly: Antifungal activity against Cryptococcus gattii L24/01 assessed as reduction in cell viability at 26 uM after 6 to 72 hrs by MTT assay. Format: functional, Cryptococcus bacillisporus. In short, it runs like this: as §1
In assay [32] the test system is Cryptococcus neoformans. The assay is described as follows: Antifungal activity against Cryptococcus neoformans 96806 assessed as reduction in cell viability at 26 uM after 6 to 72 hrs by MTT assay. Format: functional. In short, it runs like this:
as §1

Assay [33] has as its system Cryptococcus neoformans. The assay is described as follows: Antifungal activity against Cryptococcus neoformans 28JF assessed as reduction in cell viability at 26 uM after 6 to 72 hrs by MTT assay. Format: functional. In short, it runs like this:
as §1

The subject of assay [34] is Cryptococcus neoformans. The assay is described as follows: Antifungal activity against Cryptococcus neoformans WP assessed as reduction in cell viability at 0.9 uM after 6 to 72 hrs by MTT assay. Format: functional.
Assay [35] deals with Cryptococcus neoformans. Put plainly: Antifungal activity against Cryptococcus neoformans CN31 assessed as reduction in cell viability at 0.9 uM after 6 to 72 hrs by MTT assay. Format: functional.
For assay [36], the system named is Cryptococcus neoformans. Put plainly: Antifungal activity against Cryptococcus neoformans LMM820 assessed as reduction in cell viability at 0.9 uM after 6 to 72 hrs by MTT assay. Format: functional.
Assay [37] deals with Cryptococcus neoformans. The assay is described as follows: Post-antifungal activity against Cryptococcus neoformans CN31 assessed as organism required time to achieve cell population of 10^4 cells/ml at 0.9 uM treated for 1 hr by MTT assay. Format: functional.

Structures are written as SMILES.

`c1ccc(-c2csc(NN=C3CCCC3)n2)cc1`: the Activity (with Cryptococcus neoformans [1]; in [2]; in assay [3]; in assay [4]; in the assay on Cryptococcus neoformans [5]; in assay [6]) was 80% throughout. The Activity in the assay on Cryptococcus neoformans [7], in the assay on Cryptococcus neoformans [8], in the assay with Cryptococcus gattii, in the assay on Cryptococcus neoformans [9], with Cryptococcus neoformans [10] and in the assay on Cryptococcus neoformans [11] was 80% each time. The Activity (in [12]; in assay [13]; in assay [14]; in assay [15]; in the assay on Cryptococcus neoformans [16]; in the assay with Cryptococcus neoformans [17]) was 80% throughout.
As for `C(=N\Nc1nc(-c2ccccc2)cs1)/C1CCCCC1`, the Activity (with Cryptococcus neoformans [18]; in [19]; with Cryptococcus neoformans [20]; in assay [21]; in assay [22]; in assay [23]) was 90% each time.
On to `COc1ccc(-c2csc(N/N=C/C3CCCCC3)n2)cc1`, for which the Activity (with Cryptococcus neoformans [1]; in [2]; in assay [3]; in [4]; in the assay on Cryptococcus neoformans [5]; in assay [6]) was 80% each time. Also, the Activity in the assay on Cryptococcus neoformans [7], in the assay on Cryptococcus neoformans [8], in the assay on Cryptococcus gattii, in the assay with Cryptococcus neoformans [9], with Cryptococcus neoformans [10] and with Cryptococcus neoformans [11] was 80% each time. For the same molecule, the Activity (in assay [12]; in assay [13]; in assay [14]; in assay [15]; in the assay with Cryptococcus neoformans [16]; with Cryptococcus neoformans [17]) was 80% in each case. The Ratio in [24] is listed as 25.64.
For the molecule `C[C@@H]1[C@H](O)[C@@H](C)/C=C/C=C/C=C/C=C/C=C/C=C/C=C/[C@H](O[C@@H]2O[C@H](C)[C@@H](O)[C@H](N)[C@@H]2O)C[C@@H]2O[C@](O)(C[C@@H](O)C[C@@H](O)[C@H](O)CC[C@@H](O)C[C@@H](O)CC(=O)O[C@H]1C)C[C@H](O)[C@H]2C(=O)O` [AMPHOTERICIN B], the Activity (in [25]; with Cryptococcus neoformans [26]; with Cryptococcus neoformans [27]; in assay [28]; in assay [29]) was 90% throughout.
Consider `OC(Cn1cncn1)(Cn1cncn1)c1ccc(F)cc1F` [FLUCONAZOLE], for which the Activity (with Cryptococcus neoformans [30]; in [31]; in the assay on Cryptococcus neoformans [32]; in the assay on Cryptococcus neoformans [33]) was 80% throughout. The Ratio in assay [24] was 7.87.
Take `COc1ccc(-c2csc(N/N=C(\C)CCO)n2)cc1`: the Activity (in assay [19]; in the assay with Cryptococcus neoformans [34]; in the assay with Cryptococcus neoformans [35]; in the assay on Cryptococcus neoformans [20]; in assay [21]; in assay [22]) was 90% throughout. Besides, the Activity (in the assay with Cryptococcus neoformans [36]; in [23]) was 90% each time. In addition, the Time in the assay on Cryptococcus neoformans [37] stood at 2.8 h.
